Measurements of several laboratories.
Target: BDNF/NT-3 growth factors receptor (NTRK2, Homo sapiens, UniProt Q16620)

With Cc1cc(-n2nc(Cc3cc(F)cc(C(F)(F)F)c3)nc2C)ccc1C(N)=O the remaining binding was 98% (cell-free assay; competition with immobilised ligand; 1 µM).
The remaining signal of N#CCCc1ccc2c(c1)-c1[nH]c3ccc([N+](=O)[O-])cc3c1CC(=O)N2 is reported as 86.4% (cell-free assay; 0.5 µM).
For Nc1cnc(N2CCc3cc(S(=O)(=O)Nc4c(F)cc(Cl)cc4F)cc(N4CCCC4=O)c32)nc1, the remaining binding was 100% (cell-free assay; competition with immobilised ligand; 1 µM).
With CC(C)(O)[C@H]1CC[C@H](Nc2ccc3ncc(-c4cccc(C(F)(F)F)c4)n3n2)CC1 the remaining activity was 7.07% (enzyme activity; inhibitor; 1 µM).
The remaining binding of Cc1c(NC(=O)c2cc(C(N)=O)nc3cc(F)ccc23)c(C(F)(F)F)nn1Cc1ccc(C(C)(C)C)cc1 is reported as 100% (cell-free assay; competition with immobilised ligand; 1 µM).
The inhibition of O=C(Nc1cnn2ccc(N3CCC[C@@H]3c3cc(F)ccc3F)nc12)N1CC[C@H](O)C1 is reported as 100% (enzyme activity; inhibitor; FRET; 1 µM).
The remaining signal of COc1cc2c(N3CCN(C(=O)Nc4ccc(OC(C)C)cc4)CC3)ncnc2cc1OCCCN1CCCCC1 is reported as 81.7% (cell-free assay; 0.5 µM).
O=C(Nc1ccc(Oc2ccc(F)cc2)cc1)N1CCc2ncccc2[C@H]1c1ccc(F)cc1 has a remaining binding of 84% (cell-free assay; competition with immobilised ligand; 1 µM).
With CCN(CC)CCNC(=O)c1c(C)[nH]c(/C=C2\C(=O)Nc3ccc(F)cc32)c1C the inhibition was 100% (cell-free assay; 10 µM).
The remaining signal of O=C1Nc2ccc(Cl)cc2C1=Cc1cc(Cl)c(O)c(Cl)c1 is reported as 61.1% (cell-free assay; 0.5 µM).
CS(=O)(=O)NCC[C@H](NC(=O)c1cncc2c1cnn2-c1ccc(F)cc1)c1ccnc(S(C)(=O)=O)c1 gave a remaining binding of 100% (cell-free assay; competition with immobilised ligand; 1 µM).
CC(C)(C)c1nc(-c2cccc(NS(=O)(=O)c3c(F)cccc3F)c2F)c(-c2ccnc(N)n2)s1 has a remaining activity of 100% (enzyme activity; inhibitor; radiometric; 1 µM).
For O=C1CCc2cc(Nc3cc(OC4CCOCC4)c([N+](=O)[O-])cc3Cl)ccc2N1, the remaining binding was 100% (cell-free assay; competition with immobilised ligand; 1 µM).
For CNC(=O)c1cc(Oc2ccc(NC(=O)Nc3ccc(Cl)c(C(F)(F)F)c3)cc2)ccn1, the inhibition was 99% (cell-free assay; 10 µM).
For O=C(Cc1ccc(C(F)(F)F)cc1)Nc1cccc(C(=O)Nc2ccc3[nH]ncc3c2)c1, the inhibition was 16.8% (enzyme activity; inhibitor; FRET; 1 µM).
With Cc1cc(NC(=O)c2cccc3cc(-c4cccc5[nH]nc(N)c45)ccc23)ccc1F the activity vs control was 107% (enzyme activity; inhibitor; 0.1 µM).
The inhibition of CN1CCN(CC(=O)Nc2cccc(C(=O)Nc3ccc4[nH]ncc4c3)c2)CC1 is reported as 13.3% (enzyme activity; inhibitor; FRET; 1 µM).
With Cc1sc(C(=O)NC2COC2)cc1-n1cc(NC(=O)Nc2c(F)cccc2Cl)cn1 the remaining activity was 92.4% (enzyme activity; inhibitor; 10 µM).
O=C(Nc1ccc(Br)cc1)Nc1cccc(C(=O)Nc2ccc3[nH]ncc3c2)c1 has an inhibition of 15.7% (enzyme activity; inhibitor; FRET; 1 µM).
CNC(=O)Nc1ccc2c(c1)[C@@]1(CC2)OC(=O)N(CC(=O)N(Cc2ccc(F)cc2)[C@@H](C)C(F)(F)F)C1=O has a remaining binding of 89% (cell-free assay; competition with immobilised ligand; 1 µM).
O=C(Nc1ccc2[nH]ncc2c1)c1cccc(NC(=S)Nc2ccc(F)cc2F)c1 has an inhibition of 9.64% (enzyme activity; inhibitor; FRET; 1 µM).
For CCN(CC)c1ccc(C2=NNC(=O)CC2C)cc1[N+](=O)[O-] (stereo not shown), the remaining activity was 87% (enzyme activity; inhibitor; 10 µM).
For O=C(Nc1ccc2[nH]ncc2c1)c1cccc(NC(=S)Nc2cc(C(F)(F)F)cc(C(F)(F)F)c2)c1, the inhibition was 11.2% (enzyme activity; inhibitor; FRET; 1 µM).
Nc1ncnc2occ(-c3ccc(NC(=O)Nc4cc(C(F)(F)F)ccc4F)cc3)c12 gave a remaining signal of 1.4% (cell-free assay; 20 µM).
O=C(Nc1ccccc1)Nc1cccc(C(=O)Nc2ccc3[nH]ncc3c2)c1 has an inhibition of 12.3% (enzyme activity; inhibitor; FRET; 1 µM).
With c1ccc(N2CCN(Cc3nc4ccccc4[nH]3)CC2)nc1 the remaining binding was 100% (cell-free assay; competition with immobilised ligand; 1 µM).
For O=C(Nc1ccc2[nH]ncc2c1)c1cccc(NC(=S)Nc2ccc(C(F)(F)F)cc2)c1, the inhibition was 19.6% (enzyme activity; inhibitor; FRET; 1 µM).
The remaining signal of Cc1ccc(C(=O)Nc2ccc(CN3CCN(C)CC3)c(C(F)(F)F)c2)cc1C#Cc1cnc2cccnn12 is reported as 2.3% (cell-free assay; 23.5 nM).
